The array DNA melting data of Ke et al. (doi:10.1101/2024.01.08.574731)

Assays:
[1] = melting temperature; fluorescence melt of hairpins on a sequencing array, two-state fit, raised by 9.35 °C to match UV melts; conditions: sodium 0.088 M
Outline: (§1)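 Hairpins were imaged by Cy3 fluorescence on a sequenced MiSeq flow cell with annealed Cy3 and quencher oligos, in 50 mM Na-HEPES pH 8.0, 25 mM NaCl, in 2.5 °C steps up to 60 °C. Bootstrapped two-state fits of normalised signals gave melting temperature and folding enthalpy. Four replicates were combined by inverse variance, and fitted temperatures were raised by 9.35 °C to match UV melts.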

[2] = folding enthalpy; higher = less favourable; fluorescence melt of hairpins on a sequencing array, two-state fit; conditions: sodium 0.088 M
Outline: as §1

GAATAGGGAAACCTATCC (.(((((....))))).)
Tm [1]: 26.4 °C | folding enthalpy [2]: -15.5 kcal/mol

GAATATCCGAAAGGATTC (((..(((....))))))
Tm [1]: 28.5 °C | folding enthalpy [2]: -13.4 kcal/mol

GAATCCGAAAGGATGTTC ((((((....)))..)))
Tm [1]: 37.3 °C | folding enthalpy [2]: -13.8 kcal/mol

GAATCCGAAAGGATTC ((((((....))))))
Tm [1]: 66.5 °C | folding enthalpy [2]: -37 kcal/mol

GAATCCGGAAACGGATCC (.(((((....))))).)
Tm [1]: 40.6 °C | folding enthalpy [2]: -14.2 kcal/mol

GAATCCGGAAACGGGTTC (((.(((....))).)))
Tm [1]: 52.2 °C | folding enthalpy [2]: -33.5 kcal/mol

GAATCGAAAGATTC (((((....)))))
Tm [1]: 50.9 °C | folding enthalpy [2]: -27.4 kcal/mol

GAATCGCGAAAGCGCTTC (((.(((....))).)))
Tm [1]: 43.2 °C | folding enthalpy [2]: -18.1 kcal/mol

GAATCGGGAAACTGGTTC (((.(.(....).).)))
Tm [1]: 29.3 °C | folding enthalpy [2]: -19.8 kcal/mol

GAATCTCCGAAAGGATTC (((..(((....))))))
Tm [1]: 28.7 °C | folding enthalpy [2]: -13.5 kcal/mol

GAATCTGGAAACAGACTC ((.((((....)))).))
Tm [1]: 29.1 °C | folding enthalpy [2]: -17.7 kcal/mol

GAATCTGGAAACGGATTC (((((.(....).)))))
Tm [1]: 44.8 °C | folding enthalpy [2]: -35.1 kcal/mol

GAATGACGAAAGTCGTTC (((.(((....))).)))
Tm [1]: 54.7 °C | folding enthalpy [2]: -34.4 kcal/mol

GAATGAGGAAACCCATTC (((((.(....).)))))
Tm [1]: 36.1 °C | folding enthalpy [2]: -20.9 kcal/mol

GAATGCACGAAAGTGTTC (((..(((....))))))
Tm [1]: 23.1 °C | folding enthalpy [2]: -8.75 kcal/mol

GAATGCCGAAAGGCTTTC (((.(((....))).)))
Tm [1]: 48 °C | folding enthalpy [2]: -21.7 kcal/mol

GAATGCGCGAAAGCGTTC (((..(((....))))))
Tm [1]: 26.1 °C | folding enthalpy [2]: -8.39 kcal/mol

GAATGCGGAAACGCACTC ((.((((....)))).))
Tm [1]: 38.4 °C | folding enthalpy [2]: -13.1 kcal/mol

GAATGGCCGAAAGGCTTC (((..(((....))))))
Tm [1]: 27.6 °C | folding enthalpy [2]: -6.89 kcal/mol

GAATGTGGAAACACGTTC (((.(((....))).)))
Tm [1]: 47.8 °C | folding enthalpy [2]: -32.3 kcal/mol

GAATGTGGAAACGCATTC (((((.(....).)))))
Tm [1]: 46 °C | folding enthalpy [2]: -37.5 kcal/mol

GAATTAGGAAACTAGTTC (((.(((....))).)))
Tm [1]: 27.1 °C | folding enthalpy [2]: -16.8 kcal/mol

GAATTCCGAAAGGATTC (((.(((....))))))
Tm [1]: 38.4 °C | folding enthalpy [2]: -20.2 kcal/mol
